PubChem BioAssay AID822 (SRMLSC, 2007)
The source made the active and inactive calls.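 Rule for the calls: active = half-maximal effective dose for blocking growth of human endothelial cells at most 100 µM; inactive = the rest.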

tested on: HUVEC proliferation, viability ATP luminescence; assay: growth suppression of umbilical vein endothelial cells – cell-based, HUVEC, ATP luminescence, dose response (AID 822);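 note: cells exposed to compound for 72 h before the ATP read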
Outline: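 Test system: HUVEC; Input: 1250 HUVEC cells seeded per well; Doses: 0.039–20 µM, 0.2% DMSO; Evaluation: % viability versus median cell-only wells, EC50 from 4-parameter fit; Medium: EBM plus 2% FBS; Incubation: compound treatment 72 h, 37 °C; Signal: luminescent ATP measurement with CellTiter-Glo reagent; Plate: collagen-coated multiwell plates.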

Point of comparison: CC(=O)SC(C[N+](=O)[O-])c1cn(C(C)=O)c2ccccc12 (centres undefined), EC50 6.72 µM. Against it:
- COc1ccc(C(=O)C(CN2CCOCC2)c2ccccc2)cc1F (centres undefined) — within 1.5-fold, 7.19 µM
- N#Cc1nc(COc2ccc(-c3ccccc3)cc2)oc1NCCCN1CCOCC1 — 1.6-fold higher, 10.6 µM
- COC(=O)C(CC(=O)c1ccc(Br)cc1)n1ccnc1 (centres undefined) — within 1.5-fold, 9.3 µM
- O=C(C#Cc1cccc([N+](=O)[O-])c1)c1ccccc1 — 3-fold higher, 20.3 µM
- CCCCc1ccc(Nc2nc(CCC)cc(=O)[nH]2)cc1 — within 1.5-fold, 9.15 µM
- CCOC(=O)C(C(C)=O)c1c(Br)c(O)c(O)c2c(C(=O)c3ccc(C)cc3)coc12 (centres undefined) — within 1.5-fold, 7.17 µM
- C=CCc1ccc(OCC(O)CN2CCC(Cc3ccccc3)CC2)c(OC)c1 (centres undefined) — within 1.5-fold, 9.81 µM
- CC1=NOC(=O)/C1=C/c1ccc(-c2ccc(Cl)cc2)o1 — 1.7-fold lower, 4.06 µM
- COc1cc(N=c2ssnc2Cl)cc(OC)c1OC — 2-fold higher, 13.4 µM
- O=Cc1ccc(Sc2nnc(-c3ccccc3)o2)c([N+](=O)[O-])c1 — 1.7-fold higher, 11.4 µM
- COc1ccc(CNC(=O)c2c(N)n(CCCN3CCOCC3)c3nc4ccccc4nc23)cc1 — within 1.5-fold, 10 µM
- CN(C)c1ccc(/C=C(\C#N)C(=O)Nc2nc3c(s2)CCN(Cc2ccccc2)C3)cc1 — 1.7-fold lower, 3.88 µM
- Cc1cc(C)n(-c2nc(NCCC(C)C)c3c4c(sc3n2)COC(C)(C)C4)n1 — 2.2-fold higher, 14.5 µM
- Cc1cc(N2CCCCC2)nc2ccc(NC(=O)c3ccc(Br)o3)cc12 — 2.6-fold higher, 17.2 µM
- Cc1ccc(-c2nnc(SCC(=O)Nc3ccccc3F)o2)cc1 — 2.9-fold higher, 19.2 µM
- COc1cc(OC)cc(C(=O)Nc2ccc(-c3nc4ccccc4o3)cc2)c1 — within 1.5-fold, 6.75 µM
- CC(C)CC[n+]1ccn(C2=C([O-])c3ccccc3C(=O)/C2=N\S(=O)(=O)c2ccccc2)c1 — within 1.5-fold, 5.38 µM
- CCC(C)NC(=O)c1c(N)n(/N=C/c2cccnc2)c2nc3ccccc3nc12 (centres undefined) — 1.9-fold higher, 12.6 µM
- COc1cc(-c2nc(-c3ccc(NC(=O)c4ccc(Br)o4)cc3)no2)cc(OC)c1OC — within 1.5-fold, 7.42 µM
- Cc1cc(C)n(CC(O)Cn2c3ccc(Br)cc3c3cc(Br)ccc32)c(=O)n1 (centres undefined) — 1.6-fold higher, 10.7 µM
- OCc1ccc(O)c2ncccc12 — 3.1-fold higher, 20.5 µM
- CCOC(=O)c1ccccc1Nc1cn(C(C)=O)c2ccccc12 — 1.7-fold higher, 11.7 µM
- Cn1nc(C(C)(C)C)cc1C(=O)NCc1ccc(N2CCCC2=O)cc1 — 2.4-fold higher, 16 µM
- Cc1ccc2oc3c(c(=O)c2c1)C(c1cccc(Br)c1)N(Cc1ccco1)C3=O (centres undefined) — 3-fold higher, 19.9 µM
- Cc1nn2c(NCCCN(C)C)c3c(nc2c1-c1ccccc1)CCC3 — 1.8-fold higher, 12.2 µM
- Cc1ccc2[nH]c3c(N4CCN(Cc5ccc6c(c5)OCO6)CC4)ncnc3c2c1 — within 1.5-fold, 9.97 µM
- Cc1ccc(NC(=O)c2cc(NC(=O)c3ccco3)ccc2N2CCCCC2)cc1 — 2.7-fold higher, 17.9 µM
- CCn1c(=O)cc(C(=O)OC)sc1=Nc1ccc(F)c(F)c1 — 1.7-fold higher, 11.7 µM
- CCCc1ccc(-c2cc(NC(=O)CSc3n[nH]c(N)n3)n(-c3ccccc3)n2)cc1 — within 1.5-fold, 8.38 µM
- Cc1ccc(C(=O)c2c(C)oc3c2C(=O)C(=O)c2ccccc2-3)cc1 — 3-fold higher, 20 µM
- Cc1ccccc1-c1nc(CN2CCC(C(=O)NCCCN3CC(C)CC(C)C3)CC2)c(C)o1 (centres undefined) — within 1.5-fold, 4.85 µM
- CCOc1cc(C(=O)CSc2nnc(CNc3ccc(Cl)cc3)o2)ccc1NC(=O)CC — 2.3-fold higher, 15.7 µM
- CCOC(=O)c1c(OCC)[nH]c2c1cc(O)c1ccccc12 — 2.6-fold higher, 17.4 µM
- COc1cccc(-c2cc(C(=O)Nc3cc(C)n(Cc4ccc(Cl)cc4)n3)no2)c1 — 1.8-fold higher, 12.3 µM
- Oc1ccccc1-c1nnc(SCCN2CCOCC2)n1Cc1ccccc1 — 2-fold higher, 13.6 µM
- N#Cc1nc(-c2ccc(OCc3ccccc3)cc2)oc1NCCCn1ccnc1 — within 1.5-fold, 5.83 µM
- COc1ccc(CNC(=O)c2cc3c(C)nc4ccccc4c3o2)c(OC)c1 — 1.8-fold higher, 11.8 µM
- COc1ccc(C(=O)Nc2ccccc2C(=O)N(Cc2ccco2)C(C(N)=O)C(C)C)cc1 (centres undefined) — 2.2-fold higher, 14.6 µM
- Cc1cc(NC(=O)COC(=O)C(Nc2ccc(C(F)(F)F)cc2Cl)C(C)C)no1 (centres undefined) — 1.8-fold higher, 12.2 µM
- O=C(OCC(=O)N1CCN(C(=O)c2ccco2)CC1)c1cc(-c2ccc(Cl)c(Cl)c2Cl)nc2ccccc12 — 1.6-fold lower, 4.16 µM
- Cc1cc(/C=N/n2cnnc2)c(C)n1-c1ccccc1 — 2.9-fold higher, 19.8 µM
- CCN(CCNC(=O)C1CCN(Cc2nc(-c3ccc(Cl)cc3)oc2C)CC1)c1ccccc1 — within 1.5-fold, 5.82 µM
- CCCCCCOC(=O)C(C#N)c1nc2ccccc2nc1N1CCN(C)CC1 (centres undefined) — within 1.5-fold, 10 µM
- Cc1cc(C)cc(OC(=O)CS(=O)c2ccc(C(F)(F)F)cc2[N+](=O)[O-])c1 (centres undefined) — 2.8-fold higher, 18.7 µM
- CC1(C)Cc2c(C#N)c(N3CCN(C(=O)c4ccco4)CC3)nc(Cc3ccccc3)c2CO1 — within 1.5-fold, 7.74 µM
- Cn1c(=O)n(C)c2cc(NC(=O)CCl)ccc21 — 1.8-fold higher, 12.2 µM
- CC(=O)Oc1ccc(N(C(C)=O)S(=O)(=O)c2cccs2)c2ccccc12 — within 1.5-fold, 9 µM
- COc1ccc(-c2ccc(C#N)c(SCC(=O)Nc3sc4c(c3C#N)CCC4)n2)cc1OC — within 1.5-fold, 4.67 µM
- CCCCC(=O)O[C@H]1CC[C@H]2[C@@H]3CCc4cc(O)ccc4[C@H]3CC[C@]12C — within 1.5-fold, 7.16 µM
- C=CCn1c(SCC(=O)c2c(N)n(CCC)c(=O)n(C)c2=O)nc2sc(CC)cc2c1=O — 2.2-fold higher, 14.9 µM
- CN1CCN(S(=O)(=O)c2ccc(NC(=O)Nc3cccc(Cl)c3)cc2)CC1 — within 1.5-fold, 6.85 µM
- CCOc1ccccc1-n1c(CN2CCN(C(=O)c3ccco3)CC2)nc2ccccc2c1=O — 1.8-fold higher, 12.3 µM
- Nc1nc(-c2ccccc2)cc(-c2ccccc2O)n1 — 1.8-fold higher, 12.4 µM
- CC1=C(SCCC#N)S/C(=C2\SC(C)=C(SCCC#N)S2)S1 — within 1.5-fold, 9.1 µM
- O=C(Nc1nccs1)c1c(O)c2cccc3c2n(c1=O)CCC3 — 3-fold higher, 20.4 µM
- C#CCn1c(=NC(=O)c2ccc(Br)s2)sc2cccc(OC)c21 — 1.8-fold higher, 12.2 µM
- COc1ccc(S(=O)(=O)Nc2ccc(O)c3ccccc23)cc1 — 2.7-fold lower, 2.45 µM
- N=c1c2c(-c3ccccc3)c(-c3ccccc3)oc2ncn1CCCN1CCOCC1 — 2-fold higher, 13.6 µM
- CCCOC(=O)c1ccc(Oc2c(-c3ccc(OC)cc3O)n[nH]c2C)cc1 — within 1.5-fold, 9.48 µM
- COC(=O)c1c(C)n(-c2ccc(OC)cc2)c2ccc(O)cc12 — within 1.5-fold, 8.97 µM
- Oc1c(I)cc(Cl)c2cccnc12 — 3.5-fold lower, 1.94 µM
- OC(C#Cc1ccccn1)c1cccs1 (centres undefined) — 1.6-fold lower, 4.29 µM
- Cc1cccc(-c2nc(CN3CCCC(C(=O)NC4CCCCCC4)C3)c(C)o2)c1 (centres undefined) — 1.6-fold higher, 10.8 µM
- COc1ccc2nc3oc(C(=O)N4CCN(c5ccccc5F)CC4)cc3cc2c1 — 2.3-fold higher, 15.5 µM
- c1ccc(-c2noc(-c3ccc4c(c3)OCO4)n2)nc1 — 2.7-fold lower, 2.47 µM
- Cc1ccc(C2(C(F)(F)F)N=C3Sc4cc(C)cc(C)c4N3C(=O)N2)cc1 (centres undefined) — 1.6-fold higher, 11 µM
- Cc1c(CCOC(=O)C2C3CC4CC(C3)CC2C4)sc[n+]1CC(=O)c1ccc(Br)cc1 (centres undefined) — 1.7-fold higher, 11.4 µM
- CCOC(=O)/C=C/S(=O)(=O)c1ccc(NC(C)=O)cc1 — 2.4-fold higher, 15.8 µM
- CCc1ccc(-c2nc(CN3CCC(C(=O)N4CCN(c5ccccc5)CC4)CC3)c(C)o2)cc1 — 1.6-fold lower, 4.09 µM
- CC1(C)Nc2ccc(O)cc2-c2c1ssc2=S — within 1.5-fold, 4.58 µM
- Cc1cccnc1Nc1nc(-c2ccc(O)cc2O)cs1 — 1.5-fold higher, 10.3 µM
- COC(=O)NC(=C(Cl)Cl)S(=O)(=O)c1ccccc1 — within 1.5-fold, 8.53 µM
- Cc1ccc2[nH]c3c(c2c1)CCC3=O — 2.2-fold higher, 14.7 µM
- COc1ccc2cc3cc(C(=O)Nc4ccc5c(c4)OCO5)oc3nc2c1 — within 1.5-fold, 4.64 µM
- Cc1ccc(S(=O)(=O)c2c(C)nn(C(C)(C)C)c2OC(=O)c2cccs2)cc1 — within 1.5-fold, 8.95 µM
- CCCCCCCCOC(=O)C1=C(C)Nc2nnnn2C1c1cccs1 (centres undefined) — within 1.5-fold, 6.74 µM
- Nc1c(C(=O)NCc2ccc(F)cc2)c2nc3ccccc3nc2n1CCCN1CCOCC1 — 1.5-fold higher, 10.4 µM
- O=c1/c(=C/c2ccco2)sc2n1CN(c1cccc(Br)c1)CN=2 — 2.3-fold higher, 15.7 µM
- COC(=O)Nc1ccc(S(=O)(=O)N2c3ccccc3CCC2C)cc1 (centres undefined) — within 1.5-fold, 9.54 µM
- O=C(Nc1ccc(Cl)cc1)N1CCCN(Cc2ccc(F)cc2)C1 — 1.9-fold higher, 12.6 µM
- CCOc1ccc(-c2n[nH]c(C)c2Oc2ccc(OC)cc2)c(O)c1 — 1.8-fold higher, 12.4 µM
- COc1ccccc1OCC(=O)Nc1cccc(-c2nc3ccccc3o2)c1 — 2-fold higher, 13.7 µM
- COc1ccc(NC(=O)c2cc3n(n2)C(C(F)(F)F)CC(c2ccc(OC)cc2)N3)cc1 (centres undefined) — within 1.5-fold, 9.91 µM
- CC(=O)Nc1ccc(S(=O)(=O)NC2=C(N3CCN(Cc4ccccc4)CC3)C(=O)c3ccccc3C2=O)cc1 — within 1.5-fold, 6.68 µM
- CCN(CC(O)Cn1c2ccccc2c2ccccc21)S(=O)(=O)c1ccc(C)cc1 (centres undefined) — 1.7-fold higher, 11.5 µM
- O=C1C=C(c2ccc(Cl)cc2)C(=O)N1Nc1ccccc1 — 1.6-fold higher, 10.7 µM
- Oc1c(C(Nc2ccccn2)c2ccccn2)ccc2cccnc12 (centres undefined) — 2.6-fold higher, 17.8 µM
- COc1ccc(NC(=O)c2ccccc2NC(=O)COc2ccccc2)cc1 — 1.7-fold higher, 11.2 µM
- CCCc1cc(C(=O)Cc2ccc(F)cc2)c(O)cc1O — within 1.5-fold, 10 µM
- Cc1cc(C)c2c(=O)n(CC(=O)NCCCN3CCN(c4ccccc4F)CC3)sc2n1 — 1.8-fold higher, 12.3 µM
- COc1ccc(-c2cn3c(C)c(C(=O)Nc4cccc(NC(C)=O)c4)sc3n2)cc1 — 1.8-fold higher, 12.1 µM
- CC(C)=CCC/C(C)=C/CCC(C)NCCN1CCNCC1 (centres undefined) — 2.2-fold higher, 14.6 µM
- c1ccc(-c2nccc(-c3ccc(-n4cnc5ccccc54)cc3)n2)cc1 — 2.2-fold higher, 14.9 µM
- COc1cc(-c2nnc(COc3ccc4cc(Br)ccc4c3)o2)cc(OC)c1OC — 1.8-fold higher, 12.1 µM
- Oc1ccccc1/C=N/Nc1nccnc1Cl — within 1.5-fold, 6.28 µM
- Nc1c(C(=O)NCc2ccccc2)nnn1Cc1cccc(Cl)c1 — 2.1-fold higher, 13.9 µM
- COc1ccc(C2Oc3ccccc3C3=C2C(c2cccs2)n2ncnc2N3)cc1 (centres undefined) — 2.4-fold higher, 16.3 µM
- CCCCS(=O)(=O)/C=C\C=C/S(=O)(=O)CCCC — within 1.5-fold, 5.04 µM
- Oc1ccccc1NCC(O)Cn1ccc2ccccc21 (centres undefined) — within 1.5-fold, 8.76 µM
- COc1ccc(-c2cc(C#N)nc(N3CCNCC3)n2)cc1 — 1.9-fold higher, 12.8 µM
- Cc1cccc(NC(=O)Nc2cccc(Oc3c(F)c(F)c(F)c(F)c3F)c2)c1 — 2.3-fold higher, 15.3 µM
- CCCCN(C)S(=O)(=O)c1ccc(C(=O)Nc2nnc(-c3cccs3)o2)cc1 — 4-fold lower, 1.69 µM
- Cc1nn(CC(=O)Nc2ccc3c(c2)oc2ccccc23)c(=O)c2ccccc12 — within 1.5-fold, 6.25 µM
- CC(=O)Nc1ccc(S(=O)(=O)NC2=C(N3CCN(c4ccc(F)cc4)CC3)C(=O)c3ccccc3C2=O)cc1 — 2.8-fold lower, 2.38 µM
- FC(F)C(F)(F)C(F)(F)C(F)(F)c1cc(-c2ccccc2)n[nH]1 — within 1.5-fold, 8.28 µM
- O=C(NCCC1=CCCCC1)C1CCN(Cc2cnn(-c3ccccc3)c2-n2cccc2)CC1 — 2.2-fold higher, 15.1 µM
- Cc1ccc2c(C)ccc(O)c2n1 — within 1.5-fold, 7.33 µM

In the case of COCc1cc(CN2CCCC2)c(O)c2ncccc12, the EC50 is reported as > 10 µM (inactive).
